Test results from ChEMBL document CHEMBL4190389, “Synthesis and activity of di- or trisubstituted N-(phenoxyalkyl)- or N-{2-[2-(phenoxy)ethoxy]ethyl}piperazine derivatives on the central nervous system” (Bioorg Med Chem Lett, 2018).
Calls of active or inactive are those of the source. The calls are words filed in the database; no cut-off is given here.

Key:
[1] = system: Mus musculus; assay: Antidepressant-like activity in Albino Swiss CD-1 mouse assessed as immobility time at 5 mg/kg, ip administered 30 mins prior to test measured for last 4 mins of 6 mins observation by forced swim test (reference value: 153.9 to 201.9 secs); format: functional
[2] = system: Mus musculus; assay: Anticonvulsant activity in ip dosed Albino Swiss CD-1 mouse assessed as dose required to protect against 50 Hz current-induced seizure; format: functional; conditions: Swiss CD-1, ip
[3] = Protection index, ratio of TD50 for motor impairment in ip dosed Swiss albino CD-1 mouse to ED50 for protection against 50 Hz current-induced seizures in ip dosed Swiss albino CD-1 mouse; format: toxicity, organism-based, Swiss CD-1; conditions: in vivo, read-out: Ratio TD50/ED50
[4] = molecular target: T1, 5-hydroxytryptamine receptor 1A (Homo sapiens) (UniProt P08908); assay: Displacement of [3H]8-OH-DPAT from recombinant human 5-HT1A receptor expressed in HEK293 cell membranes at 10^-5 M after 60 mins by liquid scintillation counting method
T1 sequence (whole entry): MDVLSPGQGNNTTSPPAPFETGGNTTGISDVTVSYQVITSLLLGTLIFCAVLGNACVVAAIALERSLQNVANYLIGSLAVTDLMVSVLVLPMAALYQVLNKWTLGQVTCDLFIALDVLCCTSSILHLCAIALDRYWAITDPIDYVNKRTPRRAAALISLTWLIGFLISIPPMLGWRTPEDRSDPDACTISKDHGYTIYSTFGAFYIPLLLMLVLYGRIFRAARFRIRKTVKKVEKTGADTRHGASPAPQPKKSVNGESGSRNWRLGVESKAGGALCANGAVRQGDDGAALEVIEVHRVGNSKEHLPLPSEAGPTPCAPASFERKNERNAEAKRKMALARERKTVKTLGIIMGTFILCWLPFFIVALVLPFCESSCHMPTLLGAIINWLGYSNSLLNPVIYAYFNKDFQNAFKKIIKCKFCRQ

[5] = system: Mus musculus; assay: Antiallodynic activity in oxaliplatin-induced Albino Swiss CD-1 mouse allodynia model assessed as effect on shaking at 30 mg/kg, ip measured after 60 mins by cold plate test; format: functional, organism-based
[6] = system: Mus musculus; assay: Anxiolytic-like activity in Albino Swiss CD-1 mouse assessed as increase in number of punished crossings at 5 to 10 mg/kg, ip administered for 30 mins prior to test measured for 1 min by four-plate test; format: functional, organism-based
Summary of the method: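 Four-plate test in mice, i.p., 30 min before test; vehicle 0.9% NaCl; doses 1.25–10 mg/kg; number of punished crossings counted; mean ± SEM, n = 8–10 mice per group; ANOVA F statistics.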

[7] = system: Mus musculus; assay: Antidepressant-like activity in Albino Swiss CD-1 mouse assessed as immobility time at 20 mg/kg, ip administered 30 mins prior to test measured for last 4 mins of 6 mins observation by forced swim test (reference value: 153.9 to 201.9 secs); format: functional
[8] = molecular target: T2, D(2) dopamine receptor (Homo sapiens, UniProt P14416); assay: Displacement of [3H]methylspiperonee from recombinant human D2 receptor expressed in HEK293 cell membranes at 10^-5 M after 60 mins by liquid scintillation counting method
[9] = molecular target: 5-hydroxytryptamine receptor 6 (Homo sapiens, UniProt P50406); assay: Displacement of [3H]LSD from recombinant human 5-HT6 receptor expressed in CHO cells cell membranes after 60 mins by liquid scintillation counting method
[10] = system: Mus musculus; assay: Antidepressant-like activity in Albino Swiss CD-1 mouse assessed as immobility time at 10 mg/kg, ip administered 30 mins prior to test measured for last 4 mins of 6 mins observation by forced swim test (reference value: 153.9 to 201.9 secs); format: functional
[11] = Neurotoxicity in ip dosed Albino Swiss CD-1 mouse assessed as minimum dose required to induce motor impairment treated 30 mins prior to test by rotarod test; format: toxicity, organism-based; conditions: in vivo
[12] = system: Mus musculus; assay: Antiallodynic activity in oxaliplatin-induced Albino Swiss CD-1 mouse allodynia model assessed as effect on jumping at 30 mg/kg, ip measured after 60 mins by cold plate test; format: functional, organism-based
[13] = system: Mus musculus; assay: Antiallodynic activity in oxaliplatin-induced Albino Swiss CD-1 mouse allodynia model assessed as effect on decrease in abnormal movement at 30 mg/kg, ip measured after 60 mins by cold plate test; format: functional, organism-based
[14] = system: Mus musculus; assay: Toxicity in Albino Swiss CD-1 mouse assessed as death at 30 to 100 mg/kg, ip; format: organism-based; conditions: in vivo
Summary of the method: (§1)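 Deaths counted in mice during maximal electroshock (MES) seizure testing after i.p. dosing, 6 mice per dose (3 or 1 at some top doses); recorded as number dead/number tested alongside protection and rotarod motor impairment (10 rpm); untreated control group included.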

[15] = molecular target: 5-hydroxytryptamine receptor 2A (Homo sapiens, UniProt P28223); assay: biochemical; format: cell-based, HEK293;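 further: radioligand displacement of [3H]ketanserin binding at human 5-HT2A receptor in membranes from HEK293 cells, 60 min incubation, read by liquid scintillation counting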
[16] = system: Mus musculus; assay: Antiallodynic activity in oxaliplatin-induced Albino Swiss CD-1 mouse allodynia model assessed as effect on hind paw licking at 30 mg/kg, ip measured after 60 mins by cold plate test; format: functional, organism-based
[17] = system: Mus musculus; assay: Antinociceptive activity in STZ-induced Albino Swiss CD-1 mouse model of thermal-induced nociception assessed as increase in latency to respond with hind paw lick or jumping at 30 mg/kg, ip measured after 60 mins by hot plate test; format: functional, organism-based
[18] = system: Mus musculus; assay: Antiallodynic activity in STZ-induced Albino Swiss CD-1 mouse allodynia model assessed as increase in paw withdrawal latency time at 30 mg/kg, ip measured after 60 mins by Von Frey test; format: functional, organism-based
[19] = system: Mus musculus; assay: Anticonvulsant activity in Albino Swiss CD-1 mouse assessed as protection against 50 Hz current-induced seizure at 100 mg/kg, ip; format: functional, organism-based
[20] = system: Mus musculus; assay: Toxicity in Albino Swiss CD-1 mouse assessed as effect on locomotory activity at 5 to 10 mg/kg, ip administered for 30 mins prior to test measured for 1 min; format: organism-based; conditions: in vivo
Summary of the method: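 Mice dosed i.p. 30 min before test; vehicle groups received 0.9% NaCl. Spontaneous locomotion scored as number of crossings during a 1-min session. Each dose compared with its own vehicle group by Student t-test; mean ± SEM, n = 8–10 mice per group.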

[21] = molecular target: T3, 5-hydroxytryptamine receptor 7 (Homo sapiens, UniProt P34969); assay: biochemical; format: cell-based, CHO
[22] = molecular target: T4, Alpha-1A adrenergic receptor (Homo sapiens) (UniProt P35348); assay: Displacement of [3H]prazosin from recombinant human alpha1 adrenoceptor expressed in CHO cell membranes at 10^-5 M after 30 mins by liquid scintillation counting method
T4 sequence (whole entry): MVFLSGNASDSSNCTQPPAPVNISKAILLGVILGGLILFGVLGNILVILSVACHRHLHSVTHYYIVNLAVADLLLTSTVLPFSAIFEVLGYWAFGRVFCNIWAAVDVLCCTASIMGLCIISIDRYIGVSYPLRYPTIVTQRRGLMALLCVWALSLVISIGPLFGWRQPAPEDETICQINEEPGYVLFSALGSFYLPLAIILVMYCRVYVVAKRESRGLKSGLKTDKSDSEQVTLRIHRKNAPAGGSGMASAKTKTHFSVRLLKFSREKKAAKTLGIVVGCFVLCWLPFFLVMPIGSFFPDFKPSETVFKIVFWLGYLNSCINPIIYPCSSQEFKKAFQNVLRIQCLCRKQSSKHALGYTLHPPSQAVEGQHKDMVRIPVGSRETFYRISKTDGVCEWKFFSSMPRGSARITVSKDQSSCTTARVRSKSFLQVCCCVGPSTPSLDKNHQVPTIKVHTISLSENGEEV

[23] = molecular target: T1, 5-hydroxytryptamine receptor 1A (Homo sapiens); assay: Agonist activity at human 5-HT1A receptor expressed in CHO-K1 cells co-expressing Galpha16 assessed as increase in calcium mobilization measured for 30 secs by aequorin-derived luminescence assay relative to serotonin; format: functional, cell-based
[24] = molecular target: T1, 5-hydroxytryptamine receptor 1A (Homo sapiens); assay: Antagonist activity at human 5-HT1A receptor expressed in CHO-K1 cells co-expressing Galpha16 assessed as decrease in serotonin-induced calcium mobilization preincubated for 25 mins followed by serotonin challenge measured for 30 secs by aequorin-derived luminescence assay relative to control; format: functional, cell-based
[25] = molecular target: T1, 5-hydroxytryptamine receptor 1A (Homo sapiens); assay: (§2) Antagonist activity at human 5-HT1A receptor expressed in CHO-K1 cells co-expressing Galpha16 assessed as decrease in serotonin calcium mobilization preincubated for 25 mins followed by serotonin challenge measured for 30 secs by aequorin-derived luminescence assay; format: functional, cell-based
[26] = molecular target: T5, 5-hydroxytryptamine receptor 1A (Homo sapiens, UniProt P08908); assay: as §2; format: functional, cell-based
T5 sequence (P08908 whole entry): T1 sequence (whole entry)

[27] = system: Mus musculus; assay: Anxiolytic-like activity in Albino Swiss CD-1 mouse assessed as increase in number of punished crossings at 1.25 mg/kg, ip administered for 30 mins prior to test measured for 1 min by four-plate test; format: functional, organism-based
Summary of the method: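 Four-plate test in mice; compounds or clorazepate given i.p. 30 min before testing, vehicle 0.9% NaCl; read-out was number of punished crossings; mean ± SEM, n = 8–10 mice per group; doses compared with one-way statistics (F) against vehicle.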

[28] = molecular target: T2, D(2) dopamine receptor; assay: Agonist activity at human D2 receptor expressed in CHO-K1 cells co-expressing Galphaqi5 assessed as increase apomorphine-induced calcium mobilization measured for 30 secs by aequorin-derived luminescence assay relative to apomorphine; format: functional, cell-based
[29] = molecular target: T6, Alpha-1A adrenergic receptor (Homo sapiens, UniProt P35348); assay: Displacement of [3H]prazosin from recombinant human alpha1 adrenoceptor expressed in CHO cell membranes after 30 mins by liquid scintillation counting method
T6 sequence (P35348 whole entry): T4 sequence (whole entry)

[30] = system: Mus musculus; assay: Toxicity in Albino Swiss CD-1 mouse assessed as death at 30 mg/kg, ip; format: organism-based; conditions: in vivo; summary of the method: as §1
[31] = molecular target: T3, 5-hydroxytryptamine receptor 7; assay: Antagonist activity at human 5-HT7 receptor expressed in CHO-K1 cells assessed as decrease in serotonin-induced cAMP level after 1 hr by TR-FRET assay relative to control; format: functional, cell-based
[32] = molecular target: T2, D(2) dopamine receptor; assay: Displacement of [3H]methylspiperonee from recombinant human D2 receptor expressed in HEK293 cells cell membranes after 60 mins by liquid scintillation counting method
[33] = molecular target: T5, 5-hydroxytryptamine receptor 1A; assay: Displacement of [3H]8-OH-DPAT from recombinant human 5-HT1A receptor expressed in HEK293 cell membranes after 60 mins by liquid scintillation counting method
[34] = molecular target: T3, 5-hydroxytryptamine receptor 7; assay: Antagonist activity at human 5-HT7 receptor expressed in CHO-K1 cells assessed as decrease in serotonin-induced cAMP level after 1 hr by TR-FRET assay; format: functional, cell-based
[35] = molecular target: T2, D(2) dopamine receptor; assay: Antagonist activity at human D2 receptor expressed in CHO-K1 cells co-expressing Galphaqi5 assessed as decrease in apomorphine-induced calcium mobilization preincubated for 30 mins followed by apomorphine challenge measured for 30 secs by aequorin-derived luminescence assay; format: functional, cell-based
[36] = molecular target: T3, 5-hydroxytryptamine receptor 7; assay: Agonist activity at human 5-HT7 receptor expressed in CHO-K1 cells assessed as increase in serotonin-induced cAMP level after 1 hr by TR-FRET assay relative to serotonin; format: functional, cell-based

T2 sequence (P14416 whole entry): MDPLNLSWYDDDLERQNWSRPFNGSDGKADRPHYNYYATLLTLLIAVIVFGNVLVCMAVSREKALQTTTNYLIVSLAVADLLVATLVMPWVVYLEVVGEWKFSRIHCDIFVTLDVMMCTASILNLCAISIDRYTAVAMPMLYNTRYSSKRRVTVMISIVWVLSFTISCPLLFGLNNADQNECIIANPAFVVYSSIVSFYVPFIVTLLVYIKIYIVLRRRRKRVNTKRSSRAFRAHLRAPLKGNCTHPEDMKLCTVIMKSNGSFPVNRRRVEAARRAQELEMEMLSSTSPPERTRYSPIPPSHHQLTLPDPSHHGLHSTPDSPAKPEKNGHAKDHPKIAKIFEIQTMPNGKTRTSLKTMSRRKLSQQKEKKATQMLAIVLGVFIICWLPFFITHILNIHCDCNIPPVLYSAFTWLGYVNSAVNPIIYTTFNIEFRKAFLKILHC
T3 sequence (P34969 whole entry): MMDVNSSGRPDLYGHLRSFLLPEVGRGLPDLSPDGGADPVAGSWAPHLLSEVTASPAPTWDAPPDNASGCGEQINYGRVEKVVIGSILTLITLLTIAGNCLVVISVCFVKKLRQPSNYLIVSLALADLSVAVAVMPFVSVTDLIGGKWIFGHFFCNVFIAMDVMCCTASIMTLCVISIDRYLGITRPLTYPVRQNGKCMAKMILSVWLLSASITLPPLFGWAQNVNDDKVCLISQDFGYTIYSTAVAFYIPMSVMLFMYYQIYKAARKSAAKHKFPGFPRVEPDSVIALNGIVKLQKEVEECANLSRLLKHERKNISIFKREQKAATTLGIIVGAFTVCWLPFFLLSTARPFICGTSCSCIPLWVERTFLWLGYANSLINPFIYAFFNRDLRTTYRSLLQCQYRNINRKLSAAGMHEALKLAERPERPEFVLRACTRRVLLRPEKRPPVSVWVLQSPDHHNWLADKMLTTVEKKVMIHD
5-hydroxytryptamine receptor 6, sequence (P50406 whole entry): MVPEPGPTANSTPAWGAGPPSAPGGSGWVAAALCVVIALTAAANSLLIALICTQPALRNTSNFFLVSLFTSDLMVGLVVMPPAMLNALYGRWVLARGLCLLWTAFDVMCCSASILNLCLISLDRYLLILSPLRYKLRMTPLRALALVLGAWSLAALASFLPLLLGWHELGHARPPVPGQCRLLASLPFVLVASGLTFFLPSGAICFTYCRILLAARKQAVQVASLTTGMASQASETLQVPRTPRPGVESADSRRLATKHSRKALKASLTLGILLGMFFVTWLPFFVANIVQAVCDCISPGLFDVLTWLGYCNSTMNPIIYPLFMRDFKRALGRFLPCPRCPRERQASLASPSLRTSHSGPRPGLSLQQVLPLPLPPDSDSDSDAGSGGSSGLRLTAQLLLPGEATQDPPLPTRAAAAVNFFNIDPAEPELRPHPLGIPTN
5-hydroxytryptamine receptor 2A, sequence (P28223 whole entry): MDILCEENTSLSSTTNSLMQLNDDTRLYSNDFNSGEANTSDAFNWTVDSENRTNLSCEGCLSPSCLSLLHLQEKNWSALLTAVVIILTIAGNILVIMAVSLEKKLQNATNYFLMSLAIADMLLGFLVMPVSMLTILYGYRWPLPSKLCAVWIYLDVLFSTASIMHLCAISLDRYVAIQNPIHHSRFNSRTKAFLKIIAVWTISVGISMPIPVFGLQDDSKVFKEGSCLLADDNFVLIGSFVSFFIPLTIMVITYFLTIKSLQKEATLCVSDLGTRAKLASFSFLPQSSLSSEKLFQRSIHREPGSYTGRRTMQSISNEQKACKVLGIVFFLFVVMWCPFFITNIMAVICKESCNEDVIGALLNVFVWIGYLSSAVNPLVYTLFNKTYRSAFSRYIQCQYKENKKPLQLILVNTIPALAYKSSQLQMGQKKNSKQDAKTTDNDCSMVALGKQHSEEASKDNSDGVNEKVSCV

Row | SMILES | Time [1] [s] | Activity [6] | Time [7] [s] | Ki [9] [nM] | Time [10] [s] | Ki [15] [nM] | Activity [20] | Ki [21] [nM] | Emax [23] [%] | Emax [24] [%] | Kb [25] [nM] | IC50 [26] [nM] | Emax [28] [%] | other results
1 | Cc1cc(C)c(C)c(OCCOCCN2CCN(CCO)CC2)c1.Cl.Cl | 171.8 | inactive | 176.4 | > 5000 | 184.9 | > 5000 | Non-Toxic | 3140 |  |  |  |  |  | ED50 [2]: 24.4 mg/kg; selectivity ratio [3]: 3.07; inhibition [4]: inactive; Activity [5]: inactive; inhibition [8]: inactive; TD50 at 0.5 h [11]: 74.9 mg/kg; Activity [12]: inactive; Activity [13]: inactive; Activity [14]: Non-Toxic; Activity [16]: inactive; Activity [17]: inactive; Activity [18]: Active; Activity [19]: Active; inhibition [22]: inactive
2 | COc1ccccc1N1CCN(C[C@@H](C(=O)NC(C)(C)C)c2ccccc2)CC1 |  |  |  |  |  |  |  |  | 1 | 0 | 6.6 | 16.9 |  | 
3 | O=C(O)C1N=C(c2ccccc2)c2cc(Cl)ccc2NC1=O (stereo unspecified) |  |  |  |  |  |  |  |  |  |  |  |  |  | Activity [27]: Active
4 | CN(C)CCCN1c2ccccc2Sc2ccc(Cl)cc21 |  |  |  |  |  |  |  |  |  |  |  |  | 5 | 
5 | COc1ccccc1N1CCN(CCCOc2ccc(C)cc2C)CC1.Cl | 182.6 | inactive | 197.3 | > 5000 | 198.1 | 527 | Non-Toxic | 15 | 5 | 2 | 1.8 | 7.19 | 2 | Ki [29]: 11 nM; Activity [30]: Non-Toxic; Emax [31]: 5%; Ki [32]: 97 nM; Ki [33]: 2 nM; IC50 [34]: 1050 nM; Kb [34]: 448 nM; IC50 [35]: 17.7 nM; Kb [35]: 5.29 nM; Emax [36]: 0%
